Molecules are shown by their SMILES. The source made the active and inactive calls. No cut-off for these calls is given here.

Data set [1] deals with T1, CYP3A4 (Homo sapiens, UniProt P08684). Briefly: Inhibition of CYP3A4 in human liver microsomes using testosterone as substrate at 10 uM by LC-MS-MS analysis relative to control. Format: ADME, Microsome. Conditions: probe testosterone. (In general: Liver microsomes are vesicles of endoplasmic reticulum, rich in cytochrome P450 enzymes.)
For data set [2], the target named is T1, CYP3A4. Briefly: Time dependent inhibition of CYP3A4 in human liver microsomes using testosterone as substrate at 10 uM preincubated for 30 mins by LC-MS-MS analysis relative to control. Format: ADME, Microsome. As to conditions: probe testosterone, read-out: TDI. The method, boiled down: (§1)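 CYP3A4 metabolism of testosterone was measured after 0 or 30 min preincubation of enzyme with test article at the indicated concentration. Activity lost via preincubation, relative to the zero-minute control with the same inhibitor, was the end point. 6β-OH testosterone was detected by LC-MS/MS with cortisone as internal standard.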

Data set [3] concerns the target Tyrosine-protein kinase Fes/Fps (Homo sapiens) (UniProt P07332). Briefly: Inhibition of FES (unknown origin) relative to control. As to conditions: concentration not given here. The method, boiled down: (§2)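 Kinase selectivity was assessed at a 10 μM or 0.1 μM test concentration, as footnoted per entry.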
The target of another data set is Cytochrome P450 2C9 (Homo sapiens, UniProt P11712). Briefly: Inhibition of CYP2C9 (unknown origin). Format: ADME.
Chain of Cytochrome P450 2C9 (P11712 whole entry): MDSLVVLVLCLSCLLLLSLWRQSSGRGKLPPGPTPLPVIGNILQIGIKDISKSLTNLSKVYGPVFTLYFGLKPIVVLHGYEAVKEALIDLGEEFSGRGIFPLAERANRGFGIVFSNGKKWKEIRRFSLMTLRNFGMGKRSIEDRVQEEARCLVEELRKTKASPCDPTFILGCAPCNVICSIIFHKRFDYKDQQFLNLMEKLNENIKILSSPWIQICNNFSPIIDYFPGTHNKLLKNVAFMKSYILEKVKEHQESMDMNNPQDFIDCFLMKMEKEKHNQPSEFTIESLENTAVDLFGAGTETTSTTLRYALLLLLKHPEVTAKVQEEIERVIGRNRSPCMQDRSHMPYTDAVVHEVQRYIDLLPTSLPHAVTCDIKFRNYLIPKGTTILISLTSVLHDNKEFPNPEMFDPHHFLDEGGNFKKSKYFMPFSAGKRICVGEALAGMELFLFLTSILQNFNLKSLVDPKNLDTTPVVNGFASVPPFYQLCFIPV
Data set [4] is described as follows: Oral bioavailability in rat. Format: ADME, organism-based. As to conditions: in vivo.
Data set [5] can be described thus: Half life in rat. Format: ADME, organism-based. Conditions: in vivo.
Data set [6] deals with T2, Macrophage-stimulating protein receptor (Homo sapiens, UniProt Q04912). Conditions: 1 uM.
T2 sequence (Q04912 25-304 limits assumed): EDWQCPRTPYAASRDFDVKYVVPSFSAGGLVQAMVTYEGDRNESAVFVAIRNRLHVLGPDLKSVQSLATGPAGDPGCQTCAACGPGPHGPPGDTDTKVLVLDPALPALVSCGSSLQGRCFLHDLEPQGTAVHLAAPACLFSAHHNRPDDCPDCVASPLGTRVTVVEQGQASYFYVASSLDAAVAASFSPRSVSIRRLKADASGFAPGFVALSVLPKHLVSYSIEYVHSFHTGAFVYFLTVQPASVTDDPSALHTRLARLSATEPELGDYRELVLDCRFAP
T2 sequence (Q04912 310-1400 limits assumed): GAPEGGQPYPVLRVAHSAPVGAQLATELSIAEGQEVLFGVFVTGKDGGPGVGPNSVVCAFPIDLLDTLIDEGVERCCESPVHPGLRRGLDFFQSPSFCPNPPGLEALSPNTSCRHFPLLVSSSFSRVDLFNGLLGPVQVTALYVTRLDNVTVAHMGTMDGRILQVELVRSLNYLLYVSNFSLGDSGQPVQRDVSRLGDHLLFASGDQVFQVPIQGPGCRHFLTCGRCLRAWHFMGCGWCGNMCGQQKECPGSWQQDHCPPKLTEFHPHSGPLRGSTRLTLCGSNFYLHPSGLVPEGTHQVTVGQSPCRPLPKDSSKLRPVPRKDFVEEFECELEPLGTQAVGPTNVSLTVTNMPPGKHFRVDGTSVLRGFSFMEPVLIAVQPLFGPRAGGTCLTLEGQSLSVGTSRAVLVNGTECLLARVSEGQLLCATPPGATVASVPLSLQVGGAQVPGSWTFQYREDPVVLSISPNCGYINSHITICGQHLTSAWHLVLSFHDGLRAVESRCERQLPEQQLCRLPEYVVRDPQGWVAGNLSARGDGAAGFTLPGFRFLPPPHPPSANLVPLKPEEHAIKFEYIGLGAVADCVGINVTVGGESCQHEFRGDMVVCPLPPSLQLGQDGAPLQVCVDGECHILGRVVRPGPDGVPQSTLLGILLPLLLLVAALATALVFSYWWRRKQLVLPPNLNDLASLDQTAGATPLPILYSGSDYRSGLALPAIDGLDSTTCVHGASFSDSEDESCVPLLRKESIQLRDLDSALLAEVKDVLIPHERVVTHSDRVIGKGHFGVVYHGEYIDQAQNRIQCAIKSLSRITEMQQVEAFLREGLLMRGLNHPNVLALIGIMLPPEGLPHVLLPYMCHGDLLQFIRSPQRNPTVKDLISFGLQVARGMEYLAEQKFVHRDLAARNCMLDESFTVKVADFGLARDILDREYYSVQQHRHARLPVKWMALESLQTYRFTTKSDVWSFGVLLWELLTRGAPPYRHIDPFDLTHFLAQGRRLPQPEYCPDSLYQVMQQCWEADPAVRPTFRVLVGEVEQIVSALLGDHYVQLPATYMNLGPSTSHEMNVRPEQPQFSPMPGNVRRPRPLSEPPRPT
The test system of data set [7] is Mus musculus. Briefly: In vivo inhibition of c-MET phosphorylation at tyrosine Y1349 in human GTL16 cells xenografted in mouse at 100 mg/kg, po after 1 hr by Western blotting analysis. Format: functional, organism-based. Details: dose 100 mg/kg. The method, boiled down: (§3)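 Mice carrying GTL-16 xenografts received a single oral dose of 10, 30, 100 or 400 mg/kg and were euthanized 1 h after dosing. Phospho-c-Met (Y1349) and total c-Met in the tumours were measured by quantitative Western blotting. Plasma total drug was also measured, and in vivo IC50 was deduced from the relationship between plasma level and tumour pY1349.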
A general note: A xenograft is tissue or cells of one species grown in another, often human tumour cells in immunodeficient mice.

The target in a further data set is Cytochrome P450 2D6 (Homo sapiens, UniProt P10635). Briefly: Inhibition of CYP2D6 (unknown origin). Format: ADME.
The subject of data set [8] is GTL 16. Briefly: Antitumor activity against human GTL16 cells expressing c-MET xenografted in CD1 nu/nu mouse assessed as tumor growth inhibition at 100 mg/kg, po qd for 21 days. Format: functional, organism-based. On the set-up: dose 100 mg/kg.
The subject of data set [9] is GTL 16. Briefly: Antitumor activity against human GTL16 cells expressing c-MET xenografted in po dosed CD1 nu/nu mouse assessed as tumor growth inhibition administered bid for 21 days. Format: functional, organism-based. Put shortly:
(§4)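 Mice carrying GTL-16 tumours received the compound orally; tumour growth was compared with the vehicle-treated group by two-way repeated measures ANOVA.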

Data set [10] in a line: Volume of distribution at steady state in dog. Format: ADME, organism-based, Canis lupus familiaris. Conditions: in vivo, read-out: Vdss.
Data set [11] concerns the target Hepatocyte growth factor receptor (Homo sapiens) (UniProt P08581). As to conditions: 1 uM.
Data set [12] concerns the target Vascular endothelial growth factor receptor 3 (Homo sapiens) (UniProt P35916). Briefly: Inhibition of FLT4 (unknown origin) relative to control. As to conditions: concentration not given here. Put shortly:
as §2

Data set [13] has as its target Fibroblast growth factor receptor 3 (Homo sapiens) (UniProt P22607). Briefly: Inhibition of FGFR3 (unknown origin) relative to control. As to conditions: concentration not given here. The method, boiled down: as §2
A short description of data set [14]: Half life in dog. Conditions: in vivo. Format: ADME, organism-based, Canis lupus familiaris.
The nature of data set [15]: Oral bioavailability in dog. Format: ADME, organism-based, Canis lupus familiaris. Conditions: in vivo.
In data set [16] the test system is Mus musculus. Briefly: In vivo inhibition of c-MET phosphorylation at tyrosine Y1349 in human GTL16 cells xenografted in po dosed mouse after 1 hr by Western blotting analysis. Conditions: GTL 16, 1 h. Format: functional, organism-based. The method, boiled down:
as §3

Data set [17] is described as follows: Antitumor activity against human GTL16 cells expressing c-MET xenografted in CD1 nu/nu mouse assessed as tumor growth inhibition at 10 mg/kg, po bid for 21 days relative to control. Format: functional. Conditions: GTL 16, 504 h, read-out: TGI. The method, boiled down: as §4
Data set [18] is described as follows: Antitumor activity against human GTL16 cells expressing c-MET xenografted in CD1 nu/nu mouse assessed as tumor growth inhibition at 100 mg/kg, po bid for 21 days relative to control. Format: functional. Conditions: GTL 16, 504 h, read-out: TGI. Put shortly: as §4
Data set [19] concerns Mus musculus. Briefly: In vivo inhibition of c-MET phosphorylation at tyrosine Y1349 in human GTL16 cells xenografted in po dosed mouse after 8 hrs by Western blotting analysis. Format: functional, organism-based. As to conditions: GTL 16, 8 h.
Data set [20] concerns the target T3, Tyrosine-protein kinase Mer (Homo sapiens) (UniProt Q12866).
T3 sequence (whole entry): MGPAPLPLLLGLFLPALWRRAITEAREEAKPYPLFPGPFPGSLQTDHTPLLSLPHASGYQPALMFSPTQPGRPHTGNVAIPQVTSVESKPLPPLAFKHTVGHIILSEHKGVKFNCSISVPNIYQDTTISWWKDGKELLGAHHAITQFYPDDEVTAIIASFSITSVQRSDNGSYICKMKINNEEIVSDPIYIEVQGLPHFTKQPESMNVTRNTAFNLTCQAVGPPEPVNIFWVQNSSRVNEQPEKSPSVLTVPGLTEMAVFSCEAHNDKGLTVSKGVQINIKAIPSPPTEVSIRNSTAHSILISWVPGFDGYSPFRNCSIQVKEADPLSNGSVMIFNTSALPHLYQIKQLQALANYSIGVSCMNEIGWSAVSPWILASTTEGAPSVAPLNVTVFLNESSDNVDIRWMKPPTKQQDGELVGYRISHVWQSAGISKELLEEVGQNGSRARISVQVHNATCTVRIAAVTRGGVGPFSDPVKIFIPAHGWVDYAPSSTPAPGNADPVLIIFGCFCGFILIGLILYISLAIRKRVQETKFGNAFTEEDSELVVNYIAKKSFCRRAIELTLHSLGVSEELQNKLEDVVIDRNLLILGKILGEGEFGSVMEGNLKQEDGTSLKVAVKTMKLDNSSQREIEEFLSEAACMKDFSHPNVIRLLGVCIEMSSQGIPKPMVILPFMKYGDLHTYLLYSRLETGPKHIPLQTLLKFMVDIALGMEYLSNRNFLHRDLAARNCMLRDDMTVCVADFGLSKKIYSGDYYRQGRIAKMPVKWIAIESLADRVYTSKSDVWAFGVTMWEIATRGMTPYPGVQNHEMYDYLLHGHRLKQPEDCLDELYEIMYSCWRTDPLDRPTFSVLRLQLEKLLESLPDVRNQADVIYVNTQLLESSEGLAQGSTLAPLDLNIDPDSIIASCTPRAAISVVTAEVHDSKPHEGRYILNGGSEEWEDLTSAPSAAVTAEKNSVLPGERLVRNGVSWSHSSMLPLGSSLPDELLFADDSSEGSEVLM
Briefly: Inhibition of MER (unknown origin) relative to control. Conditions: concentration not given here. The method, boiled down:
as §2

Data set [21] can be described thus: Plasma clearance in rat. Format: ADME, organism-based.
For data set [22], the system named is Mus musculus. Briefly: Toxicity in CD1 nu/nu mouse xenografted with human GLT16 cells assessed as change in body weight relative to control. Format: organism-based. Conditions: in vivo.
Data set [23] can be described thus: Antitumor activity against human GTL16 cells expressing c-MET xenografted in CD1 nu/nu mouse assessed as tumor growth inhibition at 3 mg/kg, po bid for 21 days relative to control. Format: functional. Conditions: GTL 16, 504 h, read-out: TGI. Put shortly: as §4
Data set [24] addresses T4, Cytochrome P450 3A4 (Homo sapiens, UniProt P08684). Briefly: Time dependent inhibition of CYP3A4 in human liver microsomes using testosterone as substrate up to 100 uM by LC-MS-MS analysis. Format: ADME, Microsome. The method, boiled down: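 For inactivation kinetics, CYP3A4 testosterone 6β-hydroxylation was quantified by LC-MS/MS as the area ratio of 6β-OH testosterone to the cortisone internal standard. Ki and kinact were obtained by nonlinear regression.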

A short description of data set [25]: Antitumor activity against human GTL16 cells expressing c-MET xenografted in CD1 nu/nu mouse assessed as tumor growth inhibition at 30 mg/kg, po bid for 21 days relative to control. As to conditions: GTL 16, 504 h, read-out: TGI. Format: functional. Put shortly:
as §4

For data set [26], the target named is T2, Macrophage-stimulating protein receptor. Briefly: Inhibition of RON (unknown origin) by TR-FRET assay. (In TR-FRET formats the signal depends on donor and acceptor labels being close together.)
The nature of data set [27]: Plasma clearance in dog. Format: ADME, organism-based, Canis lupus familiaris.
Data set [28] in a line: Volume of distribution at steady state in rat. Format: ADME, organism-based. As to conditions: in vivo, read-out: Vdss.
Data set [29] has as its target T4, Cytochrome P450 3A4. Briefly: Time dependent inhibition of CYP3A4 in human liver microsomes using testosterone as substrate by LC-MS-MS analysis relative to control. Format: ADME, Microsome. The method, boiled down: as §1

T1 sequence (P08684 whole entry): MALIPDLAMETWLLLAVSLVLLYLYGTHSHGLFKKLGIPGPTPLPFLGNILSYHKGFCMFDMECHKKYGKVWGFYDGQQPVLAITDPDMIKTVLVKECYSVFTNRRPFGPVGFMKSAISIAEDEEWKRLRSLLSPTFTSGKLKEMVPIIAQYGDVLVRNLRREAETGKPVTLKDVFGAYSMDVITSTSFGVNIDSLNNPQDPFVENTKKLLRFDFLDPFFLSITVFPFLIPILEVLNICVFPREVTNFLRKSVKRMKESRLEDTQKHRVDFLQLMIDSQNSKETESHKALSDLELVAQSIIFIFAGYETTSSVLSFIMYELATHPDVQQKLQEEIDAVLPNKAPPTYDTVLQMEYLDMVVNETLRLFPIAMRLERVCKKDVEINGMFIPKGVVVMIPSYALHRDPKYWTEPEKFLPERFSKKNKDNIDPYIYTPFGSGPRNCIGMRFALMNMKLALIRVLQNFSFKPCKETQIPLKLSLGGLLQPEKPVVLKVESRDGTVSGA
T4 sequence (P08684 whole entry): as above
Chain of Vascular endothelial growth factor receptor 3 (Homo sapiens) (P35916 whole entry): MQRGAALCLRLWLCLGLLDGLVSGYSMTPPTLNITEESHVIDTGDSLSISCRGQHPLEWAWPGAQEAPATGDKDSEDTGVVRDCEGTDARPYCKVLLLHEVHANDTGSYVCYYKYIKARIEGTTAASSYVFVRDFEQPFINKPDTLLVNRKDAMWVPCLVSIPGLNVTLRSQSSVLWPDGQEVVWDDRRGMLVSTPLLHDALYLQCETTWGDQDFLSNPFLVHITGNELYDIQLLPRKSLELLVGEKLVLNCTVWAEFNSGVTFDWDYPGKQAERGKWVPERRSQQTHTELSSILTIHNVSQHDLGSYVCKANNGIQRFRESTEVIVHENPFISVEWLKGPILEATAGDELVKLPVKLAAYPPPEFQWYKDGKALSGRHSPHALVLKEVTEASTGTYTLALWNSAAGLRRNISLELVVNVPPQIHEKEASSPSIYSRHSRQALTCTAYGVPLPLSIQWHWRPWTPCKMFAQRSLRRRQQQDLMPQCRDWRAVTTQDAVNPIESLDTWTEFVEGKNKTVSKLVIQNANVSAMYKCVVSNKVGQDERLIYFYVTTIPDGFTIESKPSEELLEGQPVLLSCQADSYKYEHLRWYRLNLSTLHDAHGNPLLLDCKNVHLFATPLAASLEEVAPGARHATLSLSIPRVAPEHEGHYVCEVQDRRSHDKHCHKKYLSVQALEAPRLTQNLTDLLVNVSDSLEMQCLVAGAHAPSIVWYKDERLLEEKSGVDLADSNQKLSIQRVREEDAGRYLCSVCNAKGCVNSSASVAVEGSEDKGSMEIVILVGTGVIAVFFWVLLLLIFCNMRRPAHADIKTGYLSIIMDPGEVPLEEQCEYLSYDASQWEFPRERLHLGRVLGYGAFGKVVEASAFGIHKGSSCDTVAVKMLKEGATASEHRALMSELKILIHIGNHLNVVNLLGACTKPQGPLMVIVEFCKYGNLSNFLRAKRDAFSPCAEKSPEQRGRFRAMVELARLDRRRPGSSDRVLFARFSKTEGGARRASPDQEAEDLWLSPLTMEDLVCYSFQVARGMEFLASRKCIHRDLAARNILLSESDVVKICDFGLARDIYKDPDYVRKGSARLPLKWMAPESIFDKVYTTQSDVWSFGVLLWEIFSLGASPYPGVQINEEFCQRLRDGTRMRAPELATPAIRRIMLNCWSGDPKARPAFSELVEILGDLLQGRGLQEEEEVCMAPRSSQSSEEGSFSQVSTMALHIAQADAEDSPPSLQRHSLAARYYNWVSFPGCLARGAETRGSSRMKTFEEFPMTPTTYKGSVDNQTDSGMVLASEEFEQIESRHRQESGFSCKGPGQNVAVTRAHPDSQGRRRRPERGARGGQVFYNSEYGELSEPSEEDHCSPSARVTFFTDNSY
Chain of Tyrosine-protein kinase Fes/Fps (Homo sapiens) (P07332 whole entry): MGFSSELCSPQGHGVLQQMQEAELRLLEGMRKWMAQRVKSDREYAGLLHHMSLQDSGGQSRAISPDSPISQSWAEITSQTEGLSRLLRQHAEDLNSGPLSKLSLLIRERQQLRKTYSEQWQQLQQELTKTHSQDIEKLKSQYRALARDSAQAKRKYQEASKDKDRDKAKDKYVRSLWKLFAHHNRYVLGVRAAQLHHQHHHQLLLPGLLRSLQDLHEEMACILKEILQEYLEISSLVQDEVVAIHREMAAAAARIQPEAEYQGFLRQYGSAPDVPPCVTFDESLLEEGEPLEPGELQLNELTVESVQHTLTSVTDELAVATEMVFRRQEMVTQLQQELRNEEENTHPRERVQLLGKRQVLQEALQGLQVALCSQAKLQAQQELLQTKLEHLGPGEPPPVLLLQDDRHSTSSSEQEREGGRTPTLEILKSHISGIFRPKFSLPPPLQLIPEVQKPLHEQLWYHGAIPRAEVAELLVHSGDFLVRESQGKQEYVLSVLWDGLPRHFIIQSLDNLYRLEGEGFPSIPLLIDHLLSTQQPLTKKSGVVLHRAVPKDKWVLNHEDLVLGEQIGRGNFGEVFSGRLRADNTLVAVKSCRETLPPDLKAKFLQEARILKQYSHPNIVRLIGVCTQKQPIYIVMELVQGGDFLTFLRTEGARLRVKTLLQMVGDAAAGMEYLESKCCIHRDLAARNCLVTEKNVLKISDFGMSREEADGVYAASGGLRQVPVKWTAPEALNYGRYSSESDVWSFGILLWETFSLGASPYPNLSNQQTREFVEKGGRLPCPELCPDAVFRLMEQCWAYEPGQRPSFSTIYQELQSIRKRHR

The molecule `Cn1cc(-c2cnc3ccc4ccc(CS(=O)(=O)NCc5cccnc5)cc4c(=O)c3c2)cn1` registered an inhibition at 10 µM on CYP3A4 [1] of 30%. The inhibition at 30 min, 10 µM at CYP3A4 [2] turned out to be 0%.

For the molecule `Cn1cc(-c2cnc3ccc4ccc(CS(=O)(=O)NCc5ccccn5)cc4c(=O)c3c2)cn1` [MK-8033], the inhibition in data set [3] was 60%; in data set [6] it was above 90%; in [11], above 90%; in data set [12], 60%; in [13] it was 60%; in data set [20], 60%. The IC50 (commonly the concentration needed to halve the response being measured) amounted to 14700 nM at Cytochrome P450 2C9; 46200 nM on Cytochrome P450 2D6; 1300 nM with Mus musculus [16]; 1700 nM with Mus musculus [19]; 7 nM in data set [26]. The bioavailability (as a rule, dose-corrected exposure relative to a reference, in per cent) amounted to 35% in data set [4] and 33% in data set [15]. This molecule came in with an inhibition at 10 µM at CYP3A4 [1] of 31%. The half-life – broadly, the time in which the quantity being followed falls by half – in [5] was 0.8 h; in data set [14] it was 3.1 h. For the same molecule, the inhibition entry with Mus musculus [7] is “Active”. In the data set on GTL 16 [8], the TGI result is “Active”. Also, at CYP3A4 [2], the inhibition at 30 min, 10 µM is 16%. Moreover, the TGI result in the data set on GTL 16 [9] is “Dose-dependent effect”. The Vd came to 0.7 L/kg in [10] and 0.4 L/kg in [28]. Further, in data set [17], the inhibition in vivo at 10 mg/kg stood at 18%. Further, in data set [18], the inhibition in vivo at 100 mg/kg was 86%. The clearance (in general, the rate of elimination divided by the concentration) in data set [21] worked out at 20 mL/min/kg; in [27], 3.1 mL/min/kg. For the same molecule, the Activity result in the data set with Mus musculus [22] is “Non-toxic”. The inhibition in vivo at 3 mg/kg in data set [23] was 22%. For the same molecule, the TDI result on Cytochrome P450 3A4 [24] is listed as “Not Active”. For the same molecule, in data set [25], the inhibition in vivo at 30 mg/kg was 57%.

In turn, `Cc1nccc(CNS(=O)(=O)Cc2ccc3ccc4ncc(-c5cnn(C)c5)cc4c(=O)c3c2)n1` gave an inhibition at 10 µM on CYP3A4 [1] of 22%. Also, at CYP3A4 [2], the inhibition at 30 min, 10 µM came out at 5%.

Molecule `Cn1cc(-c2cnc3ccc4ccc(CS(=O)(=O)NCC5COCCO5)cc4c(=O)c3c2)cn1` (stereo not drawn) gave an inhibition at 10 µM on CYP3A4 [1] of 0%. Also, on CYP3A4 [2], the inhibition at 30 min, 10 µM was 35%.

For `Cn1cc(-c2cnc3ccc4ccc(CS(=O)(=O)NCc5cccc[n+]5[O-])cc4c(=O)c3c2)cn1`, the inhibition at 10 µM at CYP3A4 [1] stood at 24%. The inhibition at 30 min, 10 µM on CYP3A4 [2] turned out to be 0%.

For the molecule `Cn1cc(-c2cnc3ccc4ccc(CS(=O)(=O)NCc5ccncc5)cc4c(=O)c3c2)cn1`, the inhibition at 10 µM against CYP3A4 [1] worked out at 97%.

For `Cn1cc(-c2cnc3ccc4ccc(CC(N)=O)cc4c(=O)c3c2)cn1`, on Cytochrome P450 3A4 [29], the TDI is below 10%.

Take `Cn1cc(-c2cnc3ccc4ccc(CS(N)(=O)=O)cc4c(=O)c3c2)cn1`: the inhibition at 10 µM against CYP3A4 [1] is 0%. The inhibition at 30 min, 10 µM on CYP3A4 [2] came to 26%.

`CCCNS(=O)(=O)Cc1ccc2ccc3ncc(-c4cnn(C)c4)cc3c(=O)c2c1` had an inhibition at 10 µM at CYP3A4 [1] of 21%. Moreover, the inhibition at 30 min, 10 µM at CYP3A4 [2] was determined as 15%.

For `CNS(=O)(=O)Cc1ccc2ccc3ncc(-c4cnn(C)c4)cc3c(=O)c2c1`, the inhibition at 10 µM against CYP3A4 [1] was found to be 0%. Moreover, on CYP3A4 [2], the inhibition at 30 min, 10 µM came out at 35%.

Molecule `Cn1cc(-c2cnc3ccc4ccc(CS(=O)(=O)NCCc5ccccn5)cc4c(=O)c3c2)cn1` showed an inhibition at 10 µM against CYP3A4 [1] of 14%. For the same molecule, on CYP3A4 [2], the inhibition at 30 min, 10 µM was 9%.

For the origin of these results see ChEMBL document CHEMBL2321765 (J Med Chem, 2013).
